The text below walks through data of PMC2709241 (Archives of biochemistry and biophysics, 2008).

The target in assay [1] is T1, wild-type C-his tagged human MDD (Homo sapiens, UniProt P53602).
T1 sequence (P53602 1-400): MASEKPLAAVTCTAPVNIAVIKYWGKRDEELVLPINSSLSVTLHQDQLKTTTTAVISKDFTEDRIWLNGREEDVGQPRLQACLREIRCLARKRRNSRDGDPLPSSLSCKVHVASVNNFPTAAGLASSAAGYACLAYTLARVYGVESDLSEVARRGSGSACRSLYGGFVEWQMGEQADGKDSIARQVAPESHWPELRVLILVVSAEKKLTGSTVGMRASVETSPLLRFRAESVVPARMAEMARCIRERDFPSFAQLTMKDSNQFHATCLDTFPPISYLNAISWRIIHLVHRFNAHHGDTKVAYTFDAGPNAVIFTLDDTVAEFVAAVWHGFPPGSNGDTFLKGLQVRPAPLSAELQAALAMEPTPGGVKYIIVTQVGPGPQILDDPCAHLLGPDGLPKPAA
Put plainly: Steady-state kinetics of wild-type. In kind it is biochemical. In outline:
(§1)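 His6-tagged human enzyme from E. coli BL21(DE3) was Ni-Sepharose purified and quantified by Bradford. Spectrophotometric assay at 30°C: ADP formation coupled through pyruvate kinase/lactate dehydrogenase (4 U) to NADH oxidation, with A340 decrease followed. Started with mevalonate diphosphate; substrate varied; Michaelis-Menten fit.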

The target of a further assay is T2, N17A mutant human MDD (Homo sapiens, UniProt P53602, N17A).
T2 sequence (P53602 1-400 N17A): T1 sequence (P53602 1-400) with N17A
Kind of assay: Steady-state kinetics of N17A human MDD. In kind it is biochemical. Conditions: for Km: N17A. In a few lines:
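N17A mutant, made by QuikChange PCR, was expressed and Ni-Sepharose purified as for the wild type. Started with mevalonate diphosphate; substrate varied; Michaelis-Menten fit. Km(ATP) was measured with RS-MVPP raised to 8.8 mM.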

For another assay, the target named is T3, S162A mutant human MDD (Homo sapiens, UniProt P53602, S162A).
T3 sequence (P53602 1-400 S162A): T1 sequence (P53602 1-400) with S162A
Put plainly: Steady-state kinetics of S162A human MDD. It is filed as biochemical. In a few lines: as §1

In another assay the target is T4, N-his tagged human MDD (Homo sapiens, UniProt P53602).
T4 sequence (P53602 1-400): T1 sequence (P53602 1-400)
Put plainly: Steady-state kinetics of N-his tagged human MDD. It is filed as biochemical. Conditions: N-his tagged enzyme. In outline: as §1

The next assay addresses T5, wild-type human MDD (Homo sapiens, UniProt P53602).
T5 sequence (P53602 1-400): T1 sequence (P53602 1-400)
Put plainly: TNP-ATP fluorescence titration, Scatchard analysis, wild-type human MDD. It is filed as binding. In outline: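 Purified His6-tagged enzyme, wild type or mutant, was held at a fixed concentration while TNP-ATP was titrated in at 25°C. Buffer: 50 mM Tris-Cl pH 7.0, 0.5 mM MgCl2, 1 mM DTT. TNP-ATP was quantified at A409 (ε 26 400 M-1 cm-1). Excitation was 409 nm; peak emission (530–538 nm) was corrected for free probe in buffer alone. Scatchard analysis: Kd from slope; n per 44 kDa subunit from x-intercept.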

Structures are written as SMILES. Residue numbers refer to the chain shown, from its start. Like-named read-outs stand apart in the source and are kept apart here.

Regarding `Nc1ncnc2c1ncn2[C@@H]1O[C@H](COP(=O)(O)OP(=O)(O)OP(=O)(O)O)[C@@H](O)[C@H]1O` [ATP], the Michaelis-Menten constant (Km) – broadly, the substrate concentration at which the rate is half of its maximum – in assay [1] (read-out: Km(ATP), WT C-his, 30°C, pH 7.0) is 690 ± 70 µM; at N17A mutant human MDD (read-out: Km(ATP), elevated RS-MVPP (8.8 mM)) it was 7700 ± 1200 µM; at S162A mutant human MDD (read-out: Km(ATP)), 4900 ± 1300 µM; at N-his tagged human MDD (read-out: Km(ATP)), 1700 µM.

On to `C[C@@](O)(CCOP(=O)(O)OP(=O)(O)O)CC(=O)O` [MVAPP, mevalonate 5-diphosphate], for which the Michaelis constant (Km) in assay [1] (read-out: Km(R,S-MVAPP), WT, Table 4) worked out at 28.9 ± 3.3 µM; in assay [1] (read-out: Km(RS-MVPP), WT C-his, 30°C, pH 7.0), 28.9 ± 3.3 µM; on N17A mutant human MDD (read-out: Km(R,S-MVAPP), Table 4), 425 ± 74 µM; at N17A mutant human MDD (read-out: Km(RS-MVPP), elevated ATP (20 mM) and MgCl2 (22mM)), 425 ± 74 µM; at S162A mutant human MDD (read-out: Km(RS-MVPP)), 126 ± 6.4 µM; at N-his tagged human MDD (read-out: Km(RS-MVPP)), 42.1 µM. Besides, at N17A mutant human MDD (N17A vs WT, listed as R,S-MVAPP), the “Fold Inflation of Km for mevalonate diphosphate, N17A vs WT” value came out at 14.7 fold.

In the case of `Nc1ncnc2c1ncn2[C@@H]1O[C@H](COP(=O)(O)OP(=O)(O)OP(=O)(O)O)[C@H]2OC3(O[C@H]21)C([N+](=O)[O-])=CC(=[N+]([O-])[O-])C=C3[N+](=O)[O-]` (stereo partly shown) [TNP-ATP, 2’(3’)-O-(2,4,6-Trinitrophenyl)adenosine-5’-triphosphate], at wild-type human MDD, the affinity, expressed as Kd, was 550 nM. The “n (binding stoichiometry)” value at wild-type human MDD (WT, binding sites per 44 kDa subunit) is listed as 0.77.
